Reference: ChEMBL document CHEMBL1145973 (J Med Chem, 2003)

Legend:
Mu-type opioid receptor [1] = biological target: T1, Mu-type opioid receptor (Homo sapiens, UniProt P35372); assay: Compound tested at 10 uM for the ability to induce Opioid receptor mu 1-mediated binding of [35S]GTP-gamma-S to G proteins in CHO membrane preparations; format: functional, cell membranes
How it was run: (§1)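 Human MOR-1 stably transfected into CHO cells; membrane preparations incubated with GDP and test compound at 10 µM. Specific [35S]GTP-γ-S binding to G proteins is expressed as a percentage of DAMGO-induced specific binding. Mean ± SD of quadruplicate measurements.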

Mu-type opioid receptor [2] = biological target: T1, Mu-type opioid receptor; assay: Efficacy for Opioid receptor mu 1-mediated [35S]GTP-gamma-S incorporation into CHO membrane preparations; format: functional
[3] = biological target: Kappa-type opioid receptor (Cavia porcellus, UniProt P41144); assay: Displacement of 3H-U-69,593 from Opioid receptor kappa 1 in guinea pig cerebellum preparation; format: tissue-based
Chain of Kappa-type opioid receptor (P41144 whole entry): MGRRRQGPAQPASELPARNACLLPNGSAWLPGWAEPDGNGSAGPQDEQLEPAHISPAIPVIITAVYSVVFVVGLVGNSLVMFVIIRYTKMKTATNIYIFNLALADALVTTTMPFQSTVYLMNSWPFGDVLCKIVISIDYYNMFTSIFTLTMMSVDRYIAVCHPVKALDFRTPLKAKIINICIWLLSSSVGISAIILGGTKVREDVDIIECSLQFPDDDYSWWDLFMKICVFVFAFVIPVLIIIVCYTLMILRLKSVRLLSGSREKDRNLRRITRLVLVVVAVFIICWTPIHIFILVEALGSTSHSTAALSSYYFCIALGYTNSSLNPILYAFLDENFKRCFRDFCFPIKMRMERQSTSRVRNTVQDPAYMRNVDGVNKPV

[4] = biological target: Delta-type opioid receptor (Homo sapiens, UniProt P41143); assay: Displacement of [3H]diprenorphine from human Opioid receptor delta 1 epressing HEK293 cells; format: cell-based
Chain of Delta-type opioid receptor (P41143 whole entry): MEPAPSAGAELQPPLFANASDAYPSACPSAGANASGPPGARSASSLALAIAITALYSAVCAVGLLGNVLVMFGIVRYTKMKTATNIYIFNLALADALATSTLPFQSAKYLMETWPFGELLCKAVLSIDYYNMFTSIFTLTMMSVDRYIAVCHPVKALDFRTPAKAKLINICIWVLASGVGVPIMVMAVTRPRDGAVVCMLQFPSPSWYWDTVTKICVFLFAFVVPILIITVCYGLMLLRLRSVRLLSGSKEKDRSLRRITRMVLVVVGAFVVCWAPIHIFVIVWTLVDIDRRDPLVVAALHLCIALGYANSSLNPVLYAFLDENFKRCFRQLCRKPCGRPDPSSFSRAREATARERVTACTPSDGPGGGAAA
How it was run: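 Human DOR-1 stably transfected into HEK-293 cells; competition binding against 3H-diprenorphine. Mean ± SD of duplicate measurements.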

Mu-type opioid receptor [5] = biological target: T1, Mu-type opioid receptor; assay: Displacement of [3H]DAMGO from human Opioid receptor mu 1 expressing CHO cells; format: cell-based
[6] = biological target: Opioid receptors; mu & delta (Homo sapiens) (UniProt P41143+P35372); assay: Relative affinity for delta and mu opioid receptors; format: protein assay
Chain of Opioid receptors; mu & delta (Homo sapiens) (P35372 whole entry, looked up): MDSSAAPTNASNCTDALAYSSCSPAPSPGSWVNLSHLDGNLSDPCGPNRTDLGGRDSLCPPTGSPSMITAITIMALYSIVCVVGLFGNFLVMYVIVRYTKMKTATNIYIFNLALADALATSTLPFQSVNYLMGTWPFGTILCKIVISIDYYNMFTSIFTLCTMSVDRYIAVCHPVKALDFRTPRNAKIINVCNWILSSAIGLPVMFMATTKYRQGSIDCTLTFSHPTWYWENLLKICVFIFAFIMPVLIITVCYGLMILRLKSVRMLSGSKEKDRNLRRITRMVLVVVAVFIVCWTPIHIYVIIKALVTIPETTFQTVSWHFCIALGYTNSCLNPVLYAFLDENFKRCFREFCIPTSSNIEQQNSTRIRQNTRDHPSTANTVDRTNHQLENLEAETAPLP
Chain of Opioid receptors; mu & delta (Homo sapiens) (P41143 whole entry, looked up): as the sequence (P41143 whole entry) above

[7] = biological target: Opioid receptors; mu & kappa (Homo sapiens) (UniProt P41145+P35372); assay: Relative affinity for kappa 1 and mu opioid receptors; format: protein assay
Chain of Opioid receptors; mu & kappa (Homo sapiens) (P35372 whole entry, looked up): as the sequence (P35372 whole entry, looked up) above
Chain of Opioid receptors; mu & kappa (Homo sapiens) (P41145 whole entry, looked up): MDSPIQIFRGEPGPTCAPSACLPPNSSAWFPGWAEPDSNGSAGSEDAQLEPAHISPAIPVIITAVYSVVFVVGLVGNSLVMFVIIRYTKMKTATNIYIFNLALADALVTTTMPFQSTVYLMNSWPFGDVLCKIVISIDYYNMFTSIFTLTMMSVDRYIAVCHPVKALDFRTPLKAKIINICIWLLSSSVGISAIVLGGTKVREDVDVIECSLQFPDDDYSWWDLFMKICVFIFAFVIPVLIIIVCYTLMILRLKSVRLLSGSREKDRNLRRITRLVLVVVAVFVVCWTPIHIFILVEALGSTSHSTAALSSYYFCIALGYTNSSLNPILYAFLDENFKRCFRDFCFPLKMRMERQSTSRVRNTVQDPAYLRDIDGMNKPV
How it was run: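 Ratio of Ki at KOR, from 3H-U-69,593 competition in guinea pig cerebellum, to Ki at MOR, from 3H-DAMGO competition on hMOR-1 in CHO cells.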

Mu-type opioid receptor [8] = biological target: T1, Mu-type opioid receptor; assay: Specific binding of GTP-gamma -35S to G proteins in CHO membrane preparation stably transfected with human Opioid receptor mu 1 in the presence of GDP and 10 uM compound; format: cell membranes; how it was run: as §1

T1 sequence (P35372 whole entry): as the sequence (P35372 whole entry, looked up) above

Row | Structure (SMILES) | EC50 (Mu-type opioid receptor [1]) [nM] | GTP-gamma35S bound (Mu-type opioid receptor [2]) [%] | Ki [3] [nM] | Ki [4] [nM] | Ki (Mu-type opioid receptor [5]) [nM] | Ratio [6] | Ratio [7] | Ki ([4]; hek293) [nM] | Ki (Mu-type opioid receptor [5]; cho) [nM] | GTP-gamma35S bound (Mu-type opioid receptor [8]) [%]
1 | Cc1cc(O)cc(C)c1C[C@H](N)[C@@H](O)C/C=C/[C@@H](O)[C@@H](Cc1ccccc1)C(=O)N[C@@H](Cc1ccccc1)C(N)=O | 7.9 | 75 | 21 | 36 | 0.42 | 86 | 49 | – | – | –
2 | Cc1cc(O)cc(C)c1C[C@H](N)[C@@H](O)C/C=C/[C@H](O)[C@@H](Cc1ccccc1)C(=O)O[C@@H](Cc1ccccc1)C(N)=O | – | 47 | 126 | 21 | – | 46 | 280 | – | – | –
3 | Cc1cc(O)cc(C)c1C[C@H](N)[C@@H](O)C/C=C/[C@H](O)[C@@H](Cc1ccccc1)C(=O)N[C@@H](Cc1ccccc1)C(N)=O | – | 35 | 22 | 40 | 0.17 | 230 | 130 | – | – | –
4 | Cc1cc(O)cc(C)c1C[C@H](N)[C@@H](O)C/C=C/[C@H](O)[C@@H](Cc1ccccc1)C(=O)N[C@H](CO)Cc1ccccc1 | – | 44 | 69 | 54 | 0.16 | 340 | 430 | – | – | –
5 | Cc1cc(O)cc(C)c1C[C@H](N)[C@H](O)C/C=C/[C@H](O)[C@@H](Cc1ccccc1)C(=O)N[C@@H](Cc1ccccc1)C(N)=O | – | 14 | 15 | 46 | 1.2 | 38 | 13 | – | – | –
6 | Cc1cc(O)cc(C)c1C[C@H](N)[C@@H](O)C/C=C/[C@H](O)[C@@H](Cc1ccccc1)C(=O)OCCc1ccccc1 | 4.2 | 79 | – | 56 | 0.24 | – | – | – | – | –
7 | Cc1cc(O)cc(C)c1C[C@H](N)[C@@H](O)C/C=C/[C@@H](O)[C@H](Cc1ccccc1)C(=O)N[C@@H](Cc1ccccc1)C(N)=O | – | 32 | 50 | 230 | 1.2 | 190 | 41 | – | – | –
8 | NC(=O)[C@H](Cc1ccccc1)NC(=O)[C@H](Cc1ccccc1)NC(=O)[C@@H]1CCCN1C(=O)[C@@H](N)Cc1ccccc1 | 31 | – | 10400 | – | – | – | – | […] | 0.69 | –
9 | Cc1cc(O)cc(C)c1C[C@H](N)[C@@H](O)C/C=C/[C@H](O)[C@@H](Cc1ccccc1)C(=O)NCCc1ccccc1 | – | 40 | 42 | 99 | 0.29 | 340 | 140 | – | – | –
10 | Cc1cc(O)cc(C)c1C[C@H](N)[C@H](O)C/C=C/[C@H](O)[C@@H](Cc1ccccc1)C(=O)NCCc1ccccc1 | 49 | 49 | 51 | 123 | 0.24 | 510 | 210 | – | – | –
11 | NC(=O)[C@H](Cc1ccccc1)NC(=O)[C@H](Cc1ccccc1)NC(=O)[C@H]1CCCN1C(=O)[C@@H](N)Cc1ccccc1 | – | 100 | – | – | – | […] | […] | – | – | –
12 | Cc1cc(O)cc(C)c1C[C@H](N)[C@@H](O)C/C=C/[C@H](O)[C@@H](Cc1ccccc1)C(=O)O[C@H](CO)Cc1ccccc1 | – | – | 85 | 17 | 0.44 | 39 | 190 | – | – | 62
13 | Cc1cc(O)cc(C)c1C[C@H](N)[C@H](O)C/C=C/[C@@H](O)[C@@H](Cc1ccccc1)C(=O)N[C@@H](Cc1ccccc1)C(N)=O | – | 43 | 25 | 85 | 1.6 | 53 | 16 | – | – | –
14 | Cc1cc(O)cc(C)c1C[C@H](N)[C@@H](O)C/C=C/[C@@H](O)[C@H](Cc1ccccc1)C(=O)NCCc1ccccc1 | – | 52 | 60 | 119 | 0.64 | 190 | 94 | – | – | –
15 | Cc1cc(O)cc(C)c1C[C@H](N)[C@@H](O)C/C=C/[C@@H](O)[C@@H](Cc1ccccc1)C(=O)NCCc1ccccc1 | – | 48 | 64 | 26 | 0.37 | 70 | 170 | – | – | –
16 | Cc1cc(O)cc(C)c1C[C@H](N)[C@H](O)C/C=C/[C@@H](O)[C@@H](Cc1ccccc1)C(=O)NCCc1ccccc1 | – | 27 | 69 | 66 | 0.72 | 91 | 96 | – | – | –
